Screens deposited in PubChem BioAssay by Broad Institute.
Xi reactivation: activators of X-chromosome reactivation in mouse fibroblasts. AID 743238. XiGFP mouse fibroblasts, % GFP-positive cells imaging, 3 d; cells co-treated with 5-aza-dC sensitizer; scaled so ellipticine positive control = 100%. 360,000 compounds, 0.055% hits. activation, % at 7.58 µM;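 active = mean normalized replicate activation at least 10% and every replicate at or above 10%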;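 also: 0% = median of on-plate neutral control wells and 100% = ellipticine 6 µM median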
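System: 68-5-11 XiGFP fibroblast line; Timing: 3 days compound exposure; Compound dosing: one concentration, pinned; Benchmarks: positive control ellipticine, 6 µM final; Buffer or medium: DMEM containing 5-aza-dC.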
RAD52 inh: inhibitors of human RAD52 DNA annealing; recombinant RAD52 DNA annealing, FRET fluorescence; inhibition, % at 18.7 µM; 360,000 compounds, 0.46% hits; AID 651710;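 active = every replicate showing at least 50% inhibition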
Target sequence (P43351 whole entry, looked up): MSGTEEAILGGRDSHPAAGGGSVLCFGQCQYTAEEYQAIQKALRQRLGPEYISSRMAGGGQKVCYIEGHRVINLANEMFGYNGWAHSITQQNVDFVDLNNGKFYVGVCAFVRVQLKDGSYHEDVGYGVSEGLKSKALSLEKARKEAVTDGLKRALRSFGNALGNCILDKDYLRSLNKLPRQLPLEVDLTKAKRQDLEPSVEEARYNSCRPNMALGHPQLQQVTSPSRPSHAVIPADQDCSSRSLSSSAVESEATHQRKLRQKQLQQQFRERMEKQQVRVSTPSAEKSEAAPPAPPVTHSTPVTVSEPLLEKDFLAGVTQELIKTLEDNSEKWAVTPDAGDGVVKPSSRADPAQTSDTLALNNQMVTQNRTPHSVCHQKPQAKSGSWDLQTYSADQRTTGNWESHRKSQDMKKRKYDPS
CASP6 VEID inh: blocks human caspase-6 cleavage activity | purified caspase-6, Z-VEID-R110 cleavage fluorescence | inhibition, % at 12.5 µM | P55212 | 350,000 compounds, 0.53% hits;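 active = mean inhibition across replicates at least about 35%, with every replicate also reaching that limit, limit read from the data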;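 also: 0% = median of neutral control wells and 100% = no fluorescence left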
Target sequence (P55212 24-179 limits assumed): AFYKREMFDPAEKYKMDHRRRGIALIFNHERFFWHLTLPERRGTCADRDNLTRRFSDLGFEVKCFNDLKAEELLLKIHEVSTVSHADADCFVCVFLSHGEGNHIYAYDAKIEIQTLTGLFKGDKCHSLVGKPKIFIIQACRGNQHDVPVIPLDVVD
Target sequence (P55212 194-293 limits assumed): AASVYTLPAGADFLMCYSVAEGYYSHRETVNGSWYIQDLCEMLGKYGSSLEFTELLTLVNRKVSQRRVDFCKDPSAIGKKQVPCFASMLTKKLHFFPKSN
S100A4 inh HTS: blocks human S100A4 binding to myosin IIA peptide; 360,000 compounds, 0.14% hits; S100A4/TAMRA-MyoIIA peptide fluorescence polarization; P26447; AID 652163; inhibition, % at 10.7 µM;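 active = mean inhibition of at least 70% across replicates, with every replicate also reaching that level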
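Test system: S100A4 monomer protein. Medium: HEPES buffer with Ca2+, pH 7.2. Reagent: fluorescent myosin IIA peptide, 5 nM. Compound dosing: single-point compound testing. Timing: 5 min between mix addition and reading. Benchmarks: DMSO neutral and TFP positive wells.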
RAD54 inh: RAD54 (human) branch migration inhibition; Q92698; RAD54 Holliday junction branch migration, FAM/BHQ fluorescence; inhibition, % at 10.4 µM; 360,000 compounds, 0.14% hits; AID 602329;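 active = mean normalized replicate activity at least 40 and at least half of replicates scoring 40 or more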;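 also: 0% = median of neutral control wells and 100% = median of positive control wells; inhibitors cause a drop in the FAM fluorescence signal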
AF4-AF9 inh: inhibitors of human MLL-AF4/AF9 interaction. P42568. AlphaScreen, biotin-AF4 peptide binding to FLAG-AF9. inhibition, % at 10 µM. 350,000 compounds, 0.47% hits;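 active = every replicate reaching a set inhibition limit, whatever the replicate mean, cut at about 25% in these data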;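 also: 0% = plate neutral control median and 100% = total signal loss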
An asterisk follows results filed as active; i = inactive; x = not tested or not shown; ! = repeats disagree. Only some compounds are listed: those with a hit (about 1.3% of all), similar ones and a draw of the others.

SMILES	Xi reactivation	RAD52 inh	CASP6 VEID inh	S100A4 inh HTS	RAD54 inh	AF4-AF9 inh
COCC(=O)N1[C@@H](CO)[C@@H]2c3ccccc3NC[C@@H]21	-0.1	-3.9	0.6	12.3	6.3	-0.7
Cn1ccc2c(-c3ccccc3F)cc3c(c21)C1CCC3C1 (stereo not given)	0.0	-17.6	-1.7	4.9	-3.3	1.3
CN(C)CC(=O)N[C@@H]1CC[C@H](CC(=O)NCCN2CCCCC2)O[C@H]1CO	0.5	11.7	-0.5	-9.3	-5.3	-11.2
O=C1NC(=S)S/C1=C/c1ccc(N2CCOCC2)o1	x	x	x	x	-7.0	x
COc1ccccc1-[n+]1c(C)cc(/C=C2\Sc3ccccc3N2C)cc1C	101.2*	-215.8	-12.8	-3.8	-410.7	-5.2
CCN(CC)S(=O)(=O)c1ccc(Oc2ccccc2)c(N)c1	-0.8	-5.9	0.5	-0.2	x	0.7
CC1CCCCN1CCCNC(=O)C1CCN(c2nnc(-n3cccc3)s2)CC1 (stereo not given)	0.0	46.9	-125.0	-1.0	-0.5	7.9
Cc1ccc(NC(=S)NNc2ccc([N+](=O)[O-])cc2S(=O)(=O)Nc2ccccc2C(=O)O)cc1C	-0.3	x	x	x	15.4	x
Cc1csc(=O)n1CC(=O)OCC(=O)NCc1ccc(F)cc1	0.0	-10.8	59.4*	0.5	13.6	-0.8
O=C(ONC(=O)C1CCCCC1C(=O)NOC(=O)c1ccccc1)c1ccccc1 (stereo not given)	0.0	-12.4	39.6*	-1.9	0.2	-2.1
O=c1c(C(c2c(O)nc3n(c2=O)CCS3)c2cccc3ccccc23)c(O)nc2n1CCS2	x	x	x	x	54.5*	x
O=C([C@@H]1[C@@H](CO)[C@@H]2Cn3c(cccc3=O)[C@@H]2N1Cc1cc(F)ccc1F)N1CCOCC1	0.0	-34.9	48.8*	13.5	4.4	-2.9
COP(=O)(OC)c1ccc(NCc2cc(O)ccc2O)cc1	0.1	-3.4	53.1*	0.7	x	-8.8
COc1ccccc1S(=O)(=O)N[C@@H]1CC[C@@H](CC(=O)NCc2cc(F)cc(F)c2)O[C@H]1CO	0.0	8.7	-1.5	23.9	x	-3.4
CCOc1cc(CNc2cccc3[nH]c(C)nc23)ccc1OC	0.1	5.6	-0.6	18.7	-10.8	30.3*
C/C=C/c1cnc2c(c1)C(=O)N([C@H](C)CO)C[C@H](C)[C@@H](CN(C)C(=O)NCCC)O2	0.2	5.8	6.3	58.0	2.3	0.0
C[C@@H]1CN([C@H](C)CO)C(=O)Cc2cc(NS(=O)(=O)c3cn(C)cn3)ccc2O[C@H]1CN(C)C(=O)Nc1ccccc1	-0.4	1.7	0.3	12.1	-3.5	-2.4
CC(=O)c1ccc(C(=O)Nc2sc3c(c2C(N)=O)CCN(Cc2ccccc2)C3)cc1	38.7*	-106.9	-3.0	-6.1	-17.8	-0.2
O=C(O)Cc1c[nH]c2cccc(O)c12	x	7.6	54.2*	-1.8	7.7	-2.4
CNc1nc(-c2c[nH]c3ccccc23)cs1	x	x	x	x	4.9	x
OCCNc1nc(Nc2cccc(O)c2)nc2ccccc12	-0.2	30.8	-4.1	-2.7	x	14.4
CC(=O)Oc1cccc(N2C(=O)c3cccc4c([N+](=O)[O-])ccc(c34)C2=O)c1	12.5*	-23.2	4.8	-1.1	-7.5	-1.7
Cc1ccc(NC(=O)c2sc(C)nc2C)c(C)c1	0.3	-8.0	51.0*	15.0	x	4.5
COc1ccc(CCNCc2cc(C)n(-c3ccc(OC)cc3)c2C)cc1	0.0	25.4	-3.1	-8.0	-0.5	39.4*
CCOC(=O)C1CCN(C(=O)COC(=O)c2ccc([N+](=O)[O-])o2)CC1	0.0	-3.5	56.0*	6.6	9.0	-2.7
SMILES	Xi reactivation	RAD52 inh	CASP6 VEID inh	S100A4 inh HTS	RAD54 inh	AF4-AF9 inh
CN(C)C(=O)c1ccc(-c2ccc([C@@H]3[C@@H](CO)N4CCCCN(CC5CC5)C[C@@H]34)cc2)cc1	0.5	-5.3	-1.8	108.9*	-5.1	-4.3
O=C(c1ccccc1)N1C[C@@H]2[C@H](c3ccccc31)[C@H](CO)N2Cc1cc(F)ccc1F	0.4	-2.7	2.6	1.5	-19.7	0.8
O=C(NC1CCCCC1)[C@H]1[C@H](CO)[C@H]2Cn3c(cccc3=O)[C@H]2N1C(=O)CC1CC1	0.5	-8.3	-2.8	102.1*	-7.4	2.6
CC(C)NC(=O)N(C)C[C@@H]1Oc2ccc(NC(=O)CCCCCC(=O)Nc3ccccc3N)cc2CC(=O)N([C@H](C)CO)C[C@@H]1C	0.0	-19.5	1.5	-3.7	-11.5	0.1
COc1ccc(COCC23N=C4SCc5ccccc5CN4[C@H](c4ccccc4O2)[C@H]3COC(=O)c2ccccc2)cc1	x	1.5	-3.2	7.7	6.7	0.0
Cc1ccc(S(=O)(=O)Nc2cccc3c2O[C@@H](CN(C)Cc2ccc(C(=O)O)cc2)[C@@H](C)CN([C@@H](C)CO)C3=O)cc1	-0.3	-15.4	1.5	-9.9	9.3	-0.7
CCCCC[C@@H](/C=C/C1C(=O)C=C[C@H]1C/C=C\CCCC(=O)O)OC(C)=O (stereo not given in full)	0.2	-17.2	47.6*	-0.7	-15.3	0.8
COc1ccc(S(=O)(=O)CCC(=O)NCc2ccc(C)o2)cc1	0.1	-7.0	-2.7	0.4	-14.9	-10.4
O=c1[nH][nH]c2c(N=Cc3ccccc3O)ccc(F)c12	x	-15.2	97.0*	-0.2	-28.1	x
Cc1ccc(NC(=O)CCCCCC2NC(=O)NC2C)cc1 (stereo not given)	x	-0.3	5.1	0.0	-3.4	97.1*
COc1ccc(NC(=O)N2CCCCN3[C@@H](CO)[C@@H](c4ccc(C#Cc5ccccn5)cc4)[C@@H]3C2)cc1	0.0	61.5*	1.7	1.3	8.3	13.1
COc1ccc(CCn2c(C)cc(C(=O)CN3C(=O)C(=O)N(Cc4ccco4)C3=O)c2C)cc1	34.3*	-35.4	-0.8	-12.0	9.0	-1.7
Cc1c(/C=N/Nc2nc3ccccc3[nH]2)c2ccccc2n1C	5.8	-12.1	-4.7	5.9	-5.4	25.0*
C[C@@H]1CCCCO[C@@H](CN(C)S(=O)(=O)c2ccccc2)[C@@H](C)CN([C@H](C)CO)C(=O)c2cc(NC(=O)C3CCCCC3)ccc2O1	0.2	-14.5	1.9	-0.2	-1.3	-2.6
CCOc1cc(/C=C2\C(=N)N3N=C(S(=O)(=O)CC)SC3=NC2=O)ccc1OC(=O)c1ccco1	0.1	-117.6	11.0	-1.9	-8.5	-3.7
C[C@H](CO)N1C[C@H](C)[C@H](CN(C)CC2CC2)Oc2ccc(NC(=O)C3CCCCC3)cc2CC1=O	1.1	-4.1	-1.5	2.6	-4.5	-0.4
C/C(=N\NC(=O)c1cc(O)ccc1O)c1cccc(NC(=O)c2ccc(Cl)cc2)c1	-0.1	-5.9	53.0*	-1.6	2.5	-1.8
CCCNC(=O)Nc1ccc2c(c1)C(=O)N(C)C[C@H](OC)[C@H](C)CN(S(C)(=O)=O)[C@@H](C)CO2	0.2	18.4	1.2	-0.7	x	-10.7
Cc1nc(N/N=C/c2ccc(O)cc2O)cc(N2CCOCC2)n1	0.0	-26.7	-1.6	-0.2	4.3	69.9*
